Experimental data published in ChEMBL document CHEMBL5303300, “EUbOPEN Chemogenomics Library - Multiplex” (2023).
Where “and” joins values, the source holds several entries; their conditions need not be identical. Identical values can stand only once.

Tested on: Fibroblast
Assay: Multiplex assay against human fibroblast
Assay type: toxicity, cell-based
Conditions: number of replicates 2
In short: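 Live cells were stained at seeding with Hoechst33342, BioTracker Green Microtubule Cytoskeleton Dye, MitoTracker Red and Annexin V Alexa Fluor 680, then imaged on a CQ1 microscope at 37°C and 5% CO2 after compound addition. CellPathfinder machine-learning gating split cells into Hoechst high-intensity objects or normal cells. Normal cells were split into healthy, pyknosed or fragmented nuclei, and pyknosed cells into mitotic or apoptotic. Tubulin, mitochondrial-mass and membrane-permeability phenotypes are per cents of healthy-nucleus cells.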

[1] = 12 h, 1 µM, compound concentration 1 uM
[2] = 12 h, 10 µM, compound concentration 10 uM
[3] = 24 h, 1 µM, compound concentration 1 uM
[4] = 24 h, 10 µM, compound concentration 10 uM
[5] = 48 h, 1 µM, compound concentration 1 uM
[6] = 48 h, 10 µM, compound concentration 10 uM

## CC(C)S(=O)(=O)c1ccccc1Nc1nc(N[C@@H]2CCCN(CCCCCCCNC(=O)COc3cccc4c3C(=O)N(C3CCC(=O)NC3=O)C4=O)C2)ncc1Cl (stereo partly specified)
[1]
  Population Apoptotic (%): 55% and 64%
  Population Fragmented Nuclei (%): 12% and 11%
  Population Healthy Nuclei (%): 50%
  Population Hoechst High Intensity Objects (%): 0%
  Population Membrane Permeable-Phenotype (%): 15% and 11%
  Population Mitochondria Different-Phenotype (%): 4% and 2%
  Population Mitotic Cells (%): 44% and 35%
  Population Normal (%): 100%
  Population Pyknosed Nuclei (%): 37% and 38%
  Population Tubulin-Different-Phenotype (%): 40% and 37%
  Total Cell Count: 181 and 196
[2]
  Population Apoptotic (%): 65% and 48%
  Population Fragmented Nuclei (%): 12% and 16%
  Population Healthy Nuclei (%): 42% and 33%
  Population Hoechst High Intensity Objects (%): 0% and 1%
  Population Membrane Permeable-Phenotype (%): 56% and 36%
  Population Mitochondria Different-Phenotype (%): 22% and 30%
  Population Mitotic Cells (%): 34% and 52%
  Population Normal (%): 99% and 98%
  Population Pyknosed Nuclei (%): 44% and 49%
  Population Tubulin-Different-Phenotype (%): 72% and 32%
  Total Cell Count: 231 and 205
[3]
  Population Apoptotic (%): 68% and 83%
  Population Fragmented Nuclei (%): 10%
  Population Healthy Nuclei (%): 51%
  Population Hoechst High Intensity Objects (%): 0%
  Population Membrane Permeable-Phenotype (%): 7% and 4%
  Population Mitochondria Different-Phenotype (%): 9% and 4%
  Population Mitotic Cells (%): 31% and 16%
  Population Normal (%): 99% and 100%
  Population Pyknosed Nuclei (%): 37%
  Population Tubulin-Different-Phenotype (%): 27% and 15%
  Total Cell Count: 171 and 175
[4]
  Population Apoptotic (%): 74% and 79%
  Population Fragmented Nuclei (%): 13% and 14%
  Population Healthy Nuclei (%): 32% and 33%
  Population Hoechst High Intensity Objects (%): 1%
  Population Membrane Permeable-Phenotype (%): 32% and 19%
  Population Mitochondria Different-Phenotype (%): 36% and 39%
  Population Mitotic Cells (%): 26% and 20%
  Population Normal (%): 98%
  Population Pyknosed Nuclei (%): 53% and 51%
  Population Tubulin-Different-Phenotype (%): 68% and 75%
  Total Cell Count: 188 and 232
[5]
  Population Apoptotic (%): 63% and 73%
  Population Fragmented Nuclei (%): 15% and 12%
  Population Healthy Nuclei (%): 44% and 43%
  Population Hoechst High Intensity Objects (%): 0%
  Population Membrane Permeable-Phenotype (%): 18% and 9%
  Population Mitochondria Different-Phenotype (%): 5% and 8%
  Population Mitotic Cells (%): 36% and 26%
  Population Normal (%): 99% and 100%
  Population Pyknosed Nuclei (%): 40% and 43%
  Population Tubulin-Different-Phenotype (%): 31% and 36%
  Total Cell Count: 173 and 163
[6]
  Population Apoptotic (%): 79% and 83%
  Population Fragmented Nuclei (%): 17% and 13%
  Population Healthy Nuclei (%): 36% and 32%
  Population Hoechst High Intensity Objects (%): 2% and 0%
  Population Membrane Permeable-Phenotype (%): 36% and 34%
  Population Mitochondria Different-Phenotype (%): 14% and 22%
  Population Mitotic Cells (%): 20% and 16%
  Population Normal (%): 97% and 99%
  Population Pyknosed Nuclei (%): 46% and 53%
  Population Tubulin-Different-Phenotype (%): 73% and 60%
  Total Cell Count: 196 and 232

## CC(C)c1cc(-c2ccc(F)c3ccccc23)nc(N)n1
[1]
  Population Apoptotic (%): 33%
  Population Fragmented Nuclei (%): 14% and 15%
  Population Healthy Nuclei (%): 70% and 65%
  Population Hoechst High Intensity Objects (%): 1% and 0%
  Population Membrane Permeable-Phenotype (%): 5% and 8%
  Population Mitochondria Different-Phenotype (%): 0% and 3%
  Population Mitotic Cells (%): 66%
  Population Normal (%): 98% and 100%
  Population Pyknosed Nuclei (%): 15% and 18%
  Population Tubulin-Different-Phenotype (%): 16% and 14%
  Total Cell Count: 161 and 144
[2]
  Population Apoptotic (%): 38%
  Population Fragmented Nuclei (%): 11% and 16%
  Population Healthy Nuclei (%): 75% and 71%
  Population Hoechst High Intensity Objects (%): 0%
  Population Membrane Permeable-Phenotype (%): 7%
  Population Mitochondria Different-Phenotype (%): 0% and 2%
  Population Mitotic Cells (%): 61%
  Population Normal (%): 100%
  Population Pyknosed Nuclei (%): 12%
  Population Tubulin-Different-Phenotype (%): 12%
  Total Cell Count: 140 and 174
[3]
  Population Apoptotic (%): 47% and 40%
  Population Fragmented Nuclei (%): 14% and 15%
  Population Healthy Nuclei (%): 71% and 67%
  Population Hoechst High Intensity Objects (%): 0%
  Population Membrane Permeable-Phenotype (%): 4% and 8%
  Population Mitochondria Different-Phenotype (%): 0% and 1%
  Population Mitotic Cells (%): 52% and 60%
  Population Normal (%): 100%
  Population Pyknosed Nuclei (%): 13% and 17%
  Population Tubulin-Different-Phenotype (%): 17% and 12%
  Total Cell Count: 157 and 140
[4]
  Population Apoptotic (%): 75% and 46%
  Population Fragmented Nuclei (%): 9% and 14%
  Population Healthy Nuclei (%): 84% and 76%
  Population Hoechst High Intensity Objects (%): 0%
  Population Membrane Permeable-Phenotype (%): 5% and 1%
  Population Mitochondria Different-Phenotype (%): 0% and 3%
  Population Mitotic Cells (%): 25% and 53%
  Population Normal (%): 99% and 100%
  Population Pyknosed Nuclei (%): 5% and 8%
  Population Tubulin-Different-Phenotype (%): 11% and 8%
  Total Cell Count: 135 and 171
[5]
  Population Apoptotic (%): 65% and 57%
  Population Fragmented Nuclei (%): 16% and 13%
  Population Healthy Nuclei (%): 69% and 71%
  Population Hoechst High Intensity Objects (%): 0%
  Population Membrane Permeable-Phenotype (%): 4% and 7%
  Population Mitochondria Different-Phenotype (%): 0%
  Population Mitotic Cells (%): 34% and 42%
  Population Normal (%): 100% and 99%
  Population Pyknosed Nuclei (%): 13% and 14%
  Population Tubulin-Different-Phenotype (%): 14% and 7%
  Total Cell Count: 173 and 142
[6]
  Population Apoptotic (%): 100% and 54%
  Population Fragmented Nuclei (%): 13% and 14%
  Population Healthy Nuclei (%): 82% and 79%
  Population Hoechst High Intensity Objects (%): 0%
  Population Membrane Permeable-Phenotype (%): 3% and 1%
  Population Mitochondria Different-Phenotype (%): 0%
  Population Normal (%): 100%
  Population Pyknosed Nuclei (%): 3% and 6%
  Population Tubulin-Different-Phenotype (%): 7% and 5%
  Total Cell Count: 152 and 175
